# The source made the active and inactive calls. The calls are words filed in the database; no cut-off is given here.
# How the values were obtained:
# [1] = target: Neuronal acetylcholine receptor; alpha3/beta4 (Rattus norvegicus, UniProt P04757+P12392); test: Displacement of [3H]epibatidine from rat alpha3beta4 nAChR transfected in HEK293 cell membrane; format: cell membranes
# [2] = target: T1, Neuronal acetylcholine receptor; alpha4/beta2 (Rattus norvegicus, UniProt P09483+P12390); test: Displacement of [3H]epibatidine from rat alpha4beta2 nAChR transfected in HEK293 cell membrane; format: cell membranes
# In short: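 Rat α4β2, α4β4 or α3β4 subtypes; competition binding against [3H]epibatidine; Ki values; means of 3–5 independent experiments, each run in duplicate.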
# [3] = target: Neuronal acetylcholine receptor subunit alpha-7 (Rattus norvegicus, UniProt Q05941); test: Displacement of [3H]MLA from rat alpha7 nAChR transfected in tsA201 cell membrane; format: cell membranes
# [4] = target: Neuronal acetylcholine receptor; alpha4/beta4 (Rattus norvegicus, UniProt P09483+P12392); test: Displacement of [3H]epibatidine from rat alpha4beta4 nAChR transfected in HEK293 cell membrane; format: cell membranes
# [5] = target: T2, Neuronal acetylcholine receptor; alpha4/beta2 (Rattus norvegicus) (UniProt P09483+P12390); test: Inhibition of rat alpha4beta2 nAChR expressed in Xenopus laevis oocytes assessed as inhibition of 30 uM ACh-induced current at 100 uM by two electrode-electrophysiology method; format: cell-based
# In short: (§1)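 α4β2-expressing oocytes: compound at 100 μM applied alone to monitor baseline current, then coapplied with 30 μM ACh to assess the ACh-evoked current.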
# Mus musculus = test: Antidepressant activity in mouse assessed as total swim distance at 1 to 10 mg/kg, sc by forced swimming test; format: functional, organism-based
# In short: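 Mouse forced swim test; subcutaneous doses of 1, 3 and 10 mg/kg; swimming scored.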
# [6] = target: T1, Neuronal acetylcholine receptor; alpha4/beta2; test: Inhibition of rat (alpha4)3(beta2)2 nAChR expressed in Xenopus laevis oocytes assessed as inhibition of 1 mM ACh-induced current by two electrode-electrophysiology method; format: cell-based
# In short: (§2)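 Xenopus oocytes injected with α4 and β2 mRNA at ratio 10:1 for (α4)3(β2)2 or 1:10 for (α4)2(β2)3. Peak currents evoked by fixed ACh (1 mM for 10:1, 100 μM for 1:10) are measured with increasing compound concentrations. Concentration–inhibition curves give IC50, with Ki also reported.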
# [7] = target: T1, Neuronal acetylcholine receptor; alpha4/beta2; test: Inhibition of rat (alpha4)2(beta2)3 nAChR expressed in Xenopus laevis oocytes assessed as inhibition of 100 uM ACh-induced current by two electrode-electrophysiology method; format: cell-based; in short: as §2
# [8] = target: T2, Neuronal acetylcholine receptor; alpha4/beta2 (Rattus norvegicus); test: Inhibition of rat alpha4beta2 nAChR expressed in Xenopus laevis oocytes assessed as baseline current at 100 uM by two electrode-electrophysiology method; format: cell-based; in short: as §1
# [9] = target: Neuronal acetylcholine receptor; alpha3/beta4 (Rattus norvegicus) (UniProt P04757+P12392); test: Agonist activity at rat alpha3beta4 nAChR expressed in HEK293T cells by FLIPR assay; format: cell-based; details: HEK-293T
# [10] = target: T1, Neuronal acetylcholine receptor; alpha4/beta2; test: Antagonist activity at rat alpha4beta2 nAChR expressed in HEK293T cells by FLIPR assay; format: cell-based, HEK-293T
# In short: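 Fluorescence-based FLIPR membrane potential read-out of receptor function; antagonist mode gives an IC50.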
# T1 sequence (P09483 whole entry): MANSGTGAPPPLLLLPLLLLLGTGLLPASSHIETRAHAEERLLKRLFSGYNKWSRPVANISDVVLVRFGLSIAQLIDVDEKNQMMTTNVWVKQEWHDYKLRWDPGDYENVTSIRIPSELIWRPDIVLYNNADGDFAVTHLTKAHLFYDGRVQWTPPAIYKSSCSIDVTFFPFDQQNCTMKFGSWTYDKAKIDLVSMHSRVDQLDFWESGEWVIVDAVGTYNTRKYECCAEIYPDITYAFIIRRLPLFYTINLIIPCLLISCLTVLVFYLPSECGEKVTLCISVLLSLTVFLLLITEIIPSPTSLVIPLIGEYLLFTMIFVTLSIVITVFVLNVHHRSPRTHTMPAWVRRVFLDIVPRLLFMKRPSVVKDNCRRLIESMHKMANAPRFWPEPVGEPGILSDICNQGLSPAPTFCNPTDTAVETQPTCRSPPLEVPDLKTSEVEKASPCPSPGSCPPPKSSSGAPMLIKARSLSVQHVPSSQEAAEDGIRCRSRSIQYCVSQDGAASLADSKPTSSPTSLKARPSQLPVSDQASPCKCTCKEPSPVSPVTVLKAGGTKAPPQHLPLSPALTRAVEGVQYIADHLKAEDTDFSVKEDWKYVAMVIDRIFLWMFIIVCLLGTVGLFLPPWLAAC
# T1 sequence (P12390 whole entry): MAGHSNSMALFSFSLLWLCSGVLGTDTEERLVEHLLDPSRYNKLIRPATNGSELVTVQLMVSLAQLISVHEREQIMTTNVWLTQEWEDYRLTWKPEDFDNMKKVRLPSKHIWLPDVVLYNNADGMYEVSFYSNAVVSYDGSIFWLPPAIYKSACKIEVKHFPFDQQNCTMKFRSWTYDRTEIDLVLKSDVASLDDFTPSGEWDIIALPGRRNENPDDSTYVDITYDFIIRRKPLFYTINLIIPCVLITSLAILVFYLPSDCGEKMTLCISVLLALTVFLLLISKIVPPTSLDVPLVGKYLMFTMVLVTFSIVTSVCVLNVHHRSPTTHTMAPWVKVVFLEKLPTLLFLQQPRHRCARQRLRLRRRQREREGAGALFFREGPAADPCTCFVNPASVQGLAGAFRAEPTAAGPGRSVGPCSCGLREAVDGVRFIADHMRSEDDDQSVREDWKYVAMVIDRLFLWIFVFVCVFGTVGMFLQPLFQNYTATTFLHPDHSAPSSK
# Sequence of Neuronal acetylcholine receptor; alpha4/beta4 (P09483 whole entry): as the sequence (P09483 whole entry) above
# Sequence of Neuronal acetylcholine receptor; alpha4/beta4 (P12392 whole entry): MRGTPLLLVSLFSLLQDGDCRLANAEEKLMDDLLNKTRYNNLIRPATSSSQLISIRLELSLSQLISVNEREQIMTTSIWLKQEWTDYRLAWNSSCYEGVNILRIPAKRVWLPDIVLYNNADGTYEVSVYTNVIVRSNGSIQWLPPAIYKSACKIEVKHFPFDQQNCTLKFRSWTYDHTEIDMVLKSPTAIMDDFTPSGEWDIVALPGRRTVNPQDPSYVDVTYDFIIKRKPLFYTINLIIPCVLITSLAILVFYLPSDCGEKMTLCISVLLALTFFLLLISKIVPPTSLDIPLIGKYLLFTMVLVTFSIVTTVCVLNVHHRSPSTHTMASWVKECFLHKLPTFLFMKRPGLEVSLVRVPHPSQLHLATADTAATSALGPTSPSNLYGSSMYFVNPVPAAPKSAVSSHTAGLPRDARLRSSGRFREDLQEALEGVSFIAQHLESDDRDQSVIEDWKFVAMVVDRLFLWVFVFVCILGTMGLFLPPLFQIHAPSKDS
# Sequence of Neuronal acetylcholine receptor subunit alpha-7 (Q05941 whole entry): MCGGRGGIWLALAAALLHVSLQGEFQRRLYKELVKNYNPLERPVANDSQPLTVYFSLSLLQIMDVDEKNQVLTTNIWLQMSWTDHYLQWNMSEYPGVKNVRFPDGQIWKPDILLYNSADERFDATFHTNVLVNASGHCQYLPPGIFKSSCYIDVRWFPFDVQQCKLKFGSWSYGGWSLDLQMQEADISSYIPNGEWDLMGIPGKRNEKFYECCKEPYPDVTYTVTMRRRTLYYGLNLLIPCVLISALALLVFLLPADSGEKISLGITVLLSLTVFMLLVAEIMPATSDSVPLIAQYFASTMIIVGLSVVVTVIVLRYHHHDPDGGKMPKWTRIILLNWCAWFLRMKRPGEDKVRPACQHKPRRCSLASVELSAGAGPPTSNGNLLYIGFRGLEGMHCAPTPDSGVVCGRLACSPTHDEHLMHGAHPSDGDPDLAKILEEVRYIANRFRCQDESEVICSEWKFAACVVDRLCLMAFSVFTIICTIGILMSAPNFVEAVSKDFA
# Sequence of Neuronal acetylcholine receptor; alpha3/beta4 (P04757 whole entry): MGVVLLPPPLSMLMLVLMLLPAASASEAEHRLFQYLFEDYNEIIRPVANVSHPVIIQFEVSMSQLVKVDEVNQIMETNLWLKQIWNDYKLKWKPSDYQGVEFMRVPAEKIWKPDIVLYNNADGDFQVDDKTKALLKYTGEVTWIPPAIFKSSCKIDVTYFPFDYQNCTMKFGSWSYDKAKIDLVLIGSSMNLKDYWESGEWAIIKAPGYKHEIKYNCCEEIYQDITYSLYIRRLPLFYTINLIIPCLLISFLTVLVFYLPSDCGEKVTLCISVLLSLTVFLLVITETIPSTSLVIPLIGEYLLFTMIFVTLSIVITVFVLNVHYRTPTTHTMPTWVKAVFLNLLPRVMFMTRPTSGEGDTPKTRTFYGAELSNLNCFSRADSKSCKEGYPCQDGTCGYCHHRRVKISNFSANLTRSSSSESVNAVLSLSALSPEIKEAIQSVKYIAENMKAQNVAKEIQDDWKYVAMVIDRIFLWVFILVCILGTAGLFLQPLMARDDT
# Sequence of Neuronal acetylcholine receptor; alpha3/beta4 (P12392 whole entry): as the sequence (P12392 whole entry) above
smiles,measurement,setting,value
c1cc2c(cn1)[C@@H]1CCCN1CC2,Ki,[1],100 µM
same,Ki,[2],3.4 µM
same,Ki,[3],> 300 µM
same,Ki,[4],100 µM
c1cc2c(cn1)CCN1CCCC21 (racemic),Ki,[1],100 µM
same,Ki,[2],13 µM
same,Ki,[4],100 µM
c1cc2c(cn1)[C@H]1CCCN1CC2,Ki,[1],50 µM
same,inhibition,[5],Active
same,Activity,Mus musculus,inactive
same,IC50,[6],135 µM
same,Ki,[6],15 µM
same,IC50,[7],87 µM
same,Ki,[7],0.34 µM
same,Ki,[3],300 µM
same,inhibition,[8],inactive
same,Ki,[4],3.7 µM
c1cc2c(cn1)C1CCCN1CC2 (racemic),Activity,[9],inactive
same,Ki,[1],100 µM
same,IC50,[10],0.12 µM
same,Ki,[2],0.071 µM
same,Ki,[3],500 µM
same,Ki,[4],7.2 µM
